Source: PubChem (several laboratories)
Ecoli tolC = blocks growth of E. coli BW25113 tolC mutant; OD615; hit rate 2.2% among 65,000; AID 573; growth inhibition, % at 10 µM (by protocol);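 active = growth inhibition at or above a cutoff equal to the mean over every tested compound plus 3 SD, cut at about 60% in these data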;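 also: growth measured after 20 h incubation at 37 °C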
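Test system: E. coli BW25113 ΔtolC::kan bacteria | Medium: Kanamycin-containing LB broth (50 µg/mL) | Dosing: One dose of 10 µM final | Times: 20 h incubation with compound, 37 °C | Detection: Optical density read at 615 nm | Read-out basis: Percent growth inhibition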
Cdc25B block = inhibitors of human Cdc25B phosphatase | P30305 | recombinant Cdc25B, OMFP fluorescence Ex485/Em525 | inhibition, %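 (compounds tested at 10 µM final in the well)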 | hit rate 0.1% among 65,000 | AID 368; in the data active = inhibition above about 50%
HePTP inh = human HePTP phosphatase inhibition; P35236; recombinant HePTP phosphatase activity, OD absorbance; inhibition, % at 20 µM; hit rate 0.64% among 110,000; AID 521; in the data active = inhibition above about 50%;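 also: plate controls were vehicle for no effect and reference inhibitor for full effect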
Target sequence (P35236 whole entry, looked up): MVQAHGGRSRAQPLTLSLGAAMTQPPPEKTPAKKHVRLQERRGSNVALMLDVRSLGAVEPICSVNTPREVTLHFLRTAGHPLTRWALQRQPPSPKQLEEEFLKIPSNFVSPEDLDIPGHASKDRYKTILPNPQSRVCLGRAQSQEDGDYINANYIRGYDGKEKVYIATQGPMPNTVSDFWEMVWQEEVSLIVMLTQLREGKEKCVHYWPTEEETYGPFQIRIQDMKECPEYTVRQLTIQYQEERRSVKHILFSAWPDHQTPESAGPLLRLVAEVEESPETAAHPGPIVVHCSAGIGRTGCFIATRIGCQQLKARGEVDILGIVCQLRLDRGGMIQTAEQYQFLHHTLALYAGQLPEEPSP
Ecoli WT expand = E. coli BW25113 growth inhibition, expanded screen; OD600 absorbance; AID 710; growth inhibition, % at 100 µM; hit rate 0.15% among 98,000;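 active = growth inhibition above about 50% at one test dose, limit read from the data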;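 also: growth measured after 20 h incubation at 37 °C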
DUSP1 inh = human dual specificity phosphatase 1 inhibition. inhibition, %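 (compounds tested at a single concentration somewhere between 10 and 100 µM)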. recombinant MKP-1, OMFP hydrolysis fluorescence. P28562. AID 374. hit rate 0.15% among 65,000;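 active = inhibition above about 50%, limit read from the data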;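 also: 0% = DMSO max control wells and 100% = wells with enzyme stopped by NaOH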
MMP-13 inhibitor = blocks human MMP13 activity. inhibition, % at 4 µM. hit rate 0.07% among 65,000. MMP-13 fTHP FRET cleavage, Mca fluorescence;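 active = inhibition above the mean of compound-free control plate wells plus 3 SD, cut at about 14% in these data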;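 also: 0% = DMSO wells and 100% = wells with reference MMP-13 inhibitor after basal subtraction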
Numbers without * were called inactive. Only a selection was taken, and hits are over-represented in it overall.

COc1ccc(N2C(=O)/C(=C/c3ccc(I)o3)C(=O)NC2=S)cc1 was read as HePTP inh 101*.
Screening CCCCCn1c(=O)c(C(=O)Nc2ccc(C)cc2C)c(O)c2ccccc21 returned HePTP inh 5.
Screening COc1ccc(O)c(CN2CCN(Cc3cccc(C)c3)CC2)c1 returned HePTP inh -5.
Screening CC(C)OC(=O)c1c(N)n(CC2CCCO2)c2nc3ccccc3nc12 (stereo unspecified) returned Ecoli tolC 16, Cdc25B block -1, HePTP inh 3, Ecoli WT expand 2, DUSP1 inh -11 and MMP-13 inhibitor -431.
For O=c1c2ccccc2nc(/C=C/c2cc(Br)ccc2O)n1-c1ccc([N+](=O)[O-])cc1 the results were HePTP inh -4.
`CN1C(=O)N(C)C(=O)C2(Cc3c(nc4ccccn4c3=O)N3CCC(Cc4ccccc4)CC32)C1=O` (stereo unspecified) gave Ecoli tolC 20, Cdc25B block 0, HePTP inh -12, DUSP1 inh 35 and MMP-13 inhibitor 2.
Screening O=C1NC(=S)N(c2ccc(F)cc2)C(=O)/C1=C/c1ccc(Br)o1 returned HePTP inh 104*.
For Clc1ccc(COC(Cn2ccnc2)c2ccc(Cl)cc2Cl)c(Cl)c1 (stereo unspecified) the results were Ecoli tolC 100*, Cdc25B block 4, HePTP inh 10, DUSP1 inh 1 and MMP-13 inhibitor 4.
`C=CCN1C(=O)/C(=C\c2cccn2-c2ccc([N+](=O)[O-])cc2)C(=O)NC1=S` gave HePTP inh 102*.
For CCC(C)C1N=C(c2ccccc2)c2cc(Cl)ccc2N(CC(=O)NCc2ccco2)C1=O (stereo unspecified) the results were Ecoli WT expand -4.
For CC(C)N1CCN(c2nc3ncnc(N)c3[nH]2)CC1 the results were HePTP inh -15.
For Cc1ccccc1C1=NCC(=O)N(CC(=O)NCc2ccco2)c2sc3c(c21)CCCC3 the results were Ecoli tolC 61*, Cdc25B block 5, HePTP inh 4, Ecoli WT expand -1, DUSP1 inh 4 and MMP-13 inhibitor -2.
For CC(C)CCOC(=O)c1c(N)n(CC2CCCO2)c2nc3ccccc3nc12 (stereo unspecified) the results were Ecoli tolC 60*, Cdc25B block 5, HePTP inh 5, Ecoli WT expand -2, DUSP1 inh 35 and MMP-13 inhibitor -220.
For Cc1cccn2c(=O)c3c(nc12)N1CCC(Cc2ccccc2)CC1C1(C3)C(=O)N(C)C(=O)N(C)C1=O (stereo unspecified) the results were Ecoli tolC 67*, Cdc25B block -2, HePTP inh 4, Ecoli WT expand -2, DUSP1 inh 37 and MMP-13 inhibitor -2.
For CC(C)c1cccc(C(C)C)c1OCCCn1ccnc1 the results were HePTP inh -1.
For CCN1C(=O)/C(=C/c2cccn2C)C(=O)NC1=S the results were HePTP inh 100*.
For CCN1C(=O)/C(=C/c2ccoc2)C(=O)NC1=S the results were HePTP inh 102*.
CN1C(=O)/C(=C/c2cccn2-c2ccc3ccccc3c2)C(=O)NC1=S was read as Ecoli WT expand -13.
O=C1NC(=O)N(c2ccc(Cl)cc2)C(=O)/C1=C/c1ccc(Br)o1 was read as HePTP inh 100*.
CCN1/C(=C\C=C\C2=[N+](CC)c3ccccc3C2(C)C)C(C)(C)c2ccccc21 was read as Ecoli WT expand 55*.
`COc1ccc(N2C(=O)/C(=C/c3ccc(-c4cc(C(=O)O)ccc4Cl)o3)C(=O)NC2=S)cc1` gave HePTP inh 34.
For COc1ccc(C(CC(=O)N2CCC3(CC2)OCCO3)NS(=O)(=O)c2ccc(F)cc2)cc1 (stereo unspecified) the results were Ecoli tolC -2, Cdc25B block 52*, HePTP inh 0, Ecoli WT expand -1, DUSP1 inh 3 and MMP-13 inhibitor 1.
`C=CCN1C(=O)NC(=O)C(=Cc2cccn2C)C1=O` gave HePTP inh 6.
`Cn1c(O)c(/C=C2\C=CC=N2)c(=O)[nH]c1=O` gave HePTP inh 8.
O=[N+]([O-])N(CCCCN(CN1CCOCC1)[N+](=O)[O-])CN1CCOCC1 was read as HePTP inh 3.
For COc1ccccc1CCNCc1ccccc1Cl the results were HePTP inh 0.
Screening CCCCCCn1c(N)c(C(=O)NCCN2CCOCC2)c2nc3ccccc3nc21 returned Ecoli tolC 76*, Cdc25B block -27, HePTP inh 3, Ecoli WT expand 3, DUSP1 inh 29 and MMP-13 inhibitor -63.
For CCOC(=O)C1=C(N)OC2=C(C(=O)CCC2)C12C(=O)N1c3c(ccc(C)c32)C(C)=CC1(C)C (stereo unspecified) the results were Ecoli tolC 70*, Cdc25B block 5, HePTP inh 0, Ecoli WT expand -5, DUSP1 inh 42 and MMP-13 inhibitor 0.
Screening Cc1cc(-c2ccccc2)[n+]2cc(Br)ccc2n1 returned HePTP inh 3.
Screening CCCCCCCSc1cc(OC)c(CCNC)cc1OC returned Ecoli WT expand 76*.
`COc1ccc(CNCC(=O)N2CCC3(CC2)OCCO3)cc1` gave Ecoli tolC -8, Cdc25B block -1, HePTP inh 3, Ecoli WT expand -3, DUSP1 inh -3 and MMP-13 inhibitor 3.
For C=CCN1C(=O)/C(=C\C=C\c2ccco2)C(=O)NC1=S the results were HePTP inh 102*.
Screening O=[N+]([O-])c1cc2c(cc1CNCCc1ccc(Cl)cc1Cl)OCO2 returned HePTP inh -5.
Screening O=C1NC(=S)N(c2ccccc2F)C(=O)C1=Cc1ccco1 returned HePTP inh 103*.
Cc1ccccc1-n1c(O)c(C=C2C=CC=N2)c(=O)[nH]c1=S was read as HePTP inh 103*.
`CCCCCSc1cc(OC)c(CCNC)cc1OC` gave Ecoli WT expand 3.
CN1C2CCC1CC(OC(=O)CCN1CCCC1)C2 (stereo unspecified) was read as Ecoli tolC -8, Cdc25B block 77*, HePTP inh 16, Ecoli WT expand 2, DUSP1 inh -2 and MMP-13 inhibitor 2.
`O=S(=O)(c1cc(Cl)c(O)c(Cl)c1)c1cc(Cl)c(O)c(Cl)c1` gave HePTP inh 9.
For Cc1ccccc1-n1c(/C=C/c2ccc(Cl)cc2)nc2ccccc2c1=O the results were HePTP inh -1.
`Cc1ccc(/C=C2/C(=O)NC(=O)N(c3ccc(Cl)cc3)C2=O)o1` gave HePTP inh -3.
Screening O=C1NC(=S)N(c2ccccc2)C(=O)/C1=C/c1ccco1 returned HePTP inh 102*.
